High-throughput results: PubChem BioAssay, Johns Hopkins Ion Channel Center
TRPC6 inhibitor = inhibitors of mouse TRPC6 channel; Q61143; HEK293-TRPC6, membrane potential dye, ACh-evoked depolarization; active compounds read low; B-score at 10 µM; hit rate 1.1% among 310,000;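 active means B-score under library mean minus 3 SD, initial fluorescence not abnormally high, positive integrated signal ratio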;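 further: B-score derived from integrated fluorescence ratio over the kinetic read; more negative B-score means stronger inhibition of depolarization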
TRPC6 act = mouse TRPC6 channel activation. Q61143. HEK293-TRPC6 membrane potential dye fluorescence; active compounds read high. B-score at 10 µM. hit rate 0.13% among 310,000. AID 2550;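 active means B-score of the integrated fluorescence ratio above library mean plus 3 SD, and starting fluorescence ratio within library mean plus 5 SD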;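 further: higher score means more depolarization so channel activation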
TRPC4 potent = allosteric potentiators of mouse TRPC4 channel; AID 2227; hit rate 0.42% among 310,000; HEK293 TRPC4beta/mu-opioid, DAMGO EC20, Fluo-4 Ca2+ flux; active compounds read high; B-score at 10 µM;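 active means B-score of calcium response area above 5 SD of library B-scores, with initial fluorescence ratio within 5 SD of library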;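 further: B-score of integrated fluorescence ratio over time as area under calcium response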
Target sequence (Q9QUQ5 whole entry, looked up): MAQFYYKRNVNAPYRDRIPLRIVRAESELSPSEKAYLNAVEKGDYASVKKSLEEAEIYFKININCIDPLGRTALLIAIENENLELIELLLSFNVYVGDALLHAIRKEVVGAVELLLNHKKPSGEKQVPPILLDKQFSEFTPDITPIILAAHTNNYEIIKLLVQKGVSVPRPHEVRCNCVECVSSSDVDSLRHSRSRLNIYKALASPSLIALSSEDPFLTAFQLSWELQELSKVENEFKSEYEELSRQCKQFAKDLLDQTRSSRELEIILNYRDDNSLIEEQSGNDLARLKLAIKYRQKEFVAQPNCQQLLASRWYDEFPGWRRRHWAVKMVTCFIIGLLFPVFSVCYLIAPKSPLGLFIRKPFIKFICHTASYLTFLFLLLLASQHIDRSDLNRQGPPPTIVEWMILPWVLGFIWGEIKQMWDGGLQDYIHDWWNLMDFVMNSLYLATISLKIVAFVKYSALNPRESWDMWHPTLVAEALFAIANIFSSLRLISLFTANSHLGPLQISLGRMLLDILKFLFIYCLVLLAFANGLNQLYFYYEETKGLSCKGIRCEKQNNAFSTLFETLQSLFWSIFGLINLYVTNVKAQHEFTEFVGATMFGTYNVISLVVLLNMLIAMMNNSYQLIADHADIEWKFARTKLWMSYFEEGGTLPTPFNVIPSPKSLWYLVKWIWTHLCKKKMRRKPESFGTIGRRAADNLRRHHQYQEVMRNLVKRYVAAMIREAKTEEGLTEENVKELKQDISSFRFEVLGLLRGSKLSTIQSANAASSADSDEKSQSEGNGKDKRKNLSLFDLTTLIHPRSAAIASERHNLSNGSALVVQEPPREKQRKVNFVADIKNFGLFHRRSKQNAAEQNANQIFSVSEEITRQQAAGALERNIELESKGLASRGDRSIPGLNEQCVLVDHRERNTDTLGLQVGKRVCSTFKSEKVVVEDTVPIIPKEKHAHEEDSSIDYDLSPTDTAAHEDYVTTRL
TRPC4 agonist = opens the mouse TRPC4 cation channel; Q9QUQ5; B-score at 10 µM; hit rate 0.49% among 310,000; AID 2237; HEK293 TRPC4beta/mu-opioid, Fluo4 calcium fluorescence; active compounds read high;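 active means B-score above 5 SD of library B-scores, and initial fluorescence ratio not above library mean plus 5 SD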;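 further: positive B-score marks a calcium rise read as TRPC4 activation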
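Material: TRPC4beta and mu-opioid receptor HEK293 stable cells | Incubation: 45 min room-temperature Fluo4 loading, 110 s read | Detection: Kinetic Fluo4 calcium fluorescence | Measure: Integrated baseline-normalised fluorescence ratio, converted to per-well B score | Benchmarks: Low control buffer alone, high control maximal DAMGO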
TRPC4 block = TRPC4 (mouse) channel inhibition; B-score at 10 µM; HEK293 TRPC4beta/mu-opioid, DAMGO-evoked Fluo4 calcium flux; active compounds read low; hit rate 0.39% among 300,000;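 active means B-score over 3 SD under the library average, no early fluorescence shift, positive overall ratio signal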
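Assay system: HEK293 cells with stable TRPC4beta plus mu-opioid receptor expression. Dosing: single dose. Measured by: Fluo4 Ca2+ flux fluorescence. Also added: DAMGO in two steps, submaximal then maximal. Read-out: B score from integrated Fluo4 fluorescence ratio.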
HEK293 TRPC6 ctr = counter-screen for TRPC6 modulators: effect in parental HEK293 cells. hit rate 51% among 2,400. membrane potential signal change, % at 10 µM. shares compounds with TRPC6 inhibitor. membrane potential dye fluorescence;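 active means membrane potential signal moves up or down beyond 5 SD from buffer-only wells, on both duplicate plates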
HEK293 MPD ctr 2 = second counter-screen for TRPC6 modulators: effect in parental HEK293 cells; shares compounds with TRPC6 inhibitor; membrane potential dye fluorescence; after compound, maximal acetylcholine stimulation; inhibition, % at 10 µM; hit rate 14% among 2,400; AID 488926;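 active means membrane potential signal drops by more than 5 SD from the mean control signal, in both duplicate plates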;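 further: plate controls were acetylcholine ECmax control wells for no effect and buffer only wells for full effect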
TRPC4 ctr mod = selectivity of TRPC6 modulators against mouse TRPC4 | AID 488927 | hit rate 69% among 2,400 | percent change from control (negative = decrease, positive = increase), % at 10 µM | HEK293 TRPC4/mu-opioid, membrane potential fluorescence | shares compounds with TRPC6 inhibitor;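 active means membrane potential signal moved up or down beyond 5 SD of buffer control wells, in both duplicate plates, actives on both sides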;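 further: plate controls were assay buffer wells for no effect and DAMGO maximal-effect wells for full effect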
TRPC4/MOR inh 2 = mouse TRPC4 off-target activity of TRPC6 modulators, second screen | HEK293 TRPC4/mu-opioid, membrane potential dye fluorescence; stimulated with maximal-effect DAMGO | shares compounds with TRPC6 inhibitor | inhibition, % at 10 µM | hit rate 55% among 2,400;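 active means drop in membrane potential signal beyond 5 SD of the control wells in both duplicate plates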;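 further: TRPC4 counter screen for TRPC6 hits run under conditions tuned for TRPC6 not TRPC4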
TRPC6 inh conf = mouse TRPC6 inhibitor confirmation. hit rate 43% among 3,300. AID 488960. shares compounds with TRPC6 inhibitor. inhibition, % at 10 µM. HEK293-TRPC6, membrane potential dye, ACh-evoked depolarization;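 active means fluorescence ratio falls more than 5 SD below the full-stimulation control mean, in both duplicate runs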;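 further: integrated fluorescence ratio of peak minus minimum over baseline after agonist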
TRPC6 act confirm = mouse TRPC6 activator confirmation | hit rate 11% among 2,800 | activation, % at 10 µM | shares compounds with TRPC6 inhibitor | HEK293-TRPC6 membrane potential dye fluorescence, FDSS;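 active means ratio signal rise beyond 5 SD above unstimulated control wells' mean, seen in both duplicate runs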;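 further: plate controls were buffer EC0 wells for no effect and acetylcholine ECmax response for full effect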
The depositor's hits bear a star. Compounds with a hit are over-represented: about 2.3% of the library has one in this group of screens.

How did COC(=O)c1ccc(NC(=O)CCc2nnc3ccc(N4CCC5(CC4)OCCO5)nn23)cc1 do in these assays?
TRPC6 inhibitor: inactive; TRPC6 act: inactive; TRPC4 potent: inactive; TRPC4 agonist: inactive; TRPC4 block: inactive

Results for O=C(Nc1ccc(F)c(Cl)c1)C1CC(=O)N(Cc2ccccc2)C1 (configuration not stated) ?
TRPC6 inhibitor: -6.1*; TRPC6 act: inactive; TRPC4 potent: inactive; TRPC4 agonist: inactive; TRPC4 block: inactive; HEK293 TRPC6 ctr: inactive; HEK293 MPD ctr 2: inactive; TRPC4 ctr mod: -8.5%*; TRPC4/MOR inh 2: inactive; TRPC6 inh conf: inactive; TRPC6 act confirm: inactive

What do the screens show for `CCOC(=O)c1ccc(NC(=O)CC2C(=O)N(c3ccc(F)cc3)C(=O)N2CCC(C)C)cc1` (configuration not stated)?
TRPC6 inhibitor: -5.8*; TRPC6 act: inactive; TRPC4 potent: inactive; TRPC4 agonist: inactive; TRPC4 block: inactive; HEK293 TRPC6 ctr: inactive; HEK293 MPD ctr 2: inactive; TRPC4 ctr mod: inactive; TRPC4/MOR inh 2: inactive; TRPC6 inh conf: 42%*

Results for COC(=O)c1cc(C(=O)c2c(C)cc3ccccn23)cc([N+](=O)[O-])c1 ?
TRPC6 inhibitor: inactive; TRPC6 act: inactive; TRPC4 potent: inactive; TRPC4 agonist: inactive; TRPC4 block: inactive

Results for O=C(COC(=O)C1c2ccccc2Oc2ccccc21)NC1CCS(=O)(=O)C1 (configuration not stated) ?
TRPC6 inhibitor: inactive; TRPC6 act: inactive; TRPC4 potent: inactive; TRPC4 agonist: inactive; TRPC4 block: inactive

Results for CC(C)(Oc1ccc(Cl)cc1)C(=O)NCC(c1cccs1)N1CCOCC1 (configuration not stated) ?
TRPC6 inhibitor: inactive; TRPC6 act: inactive; TRPC4 potent: inactive; TRPC4 agonist: inactive; TRPC4 block: inactive

How did C/C(N)=C(/C#N)C(=O)COC(=O)CC1CCCC1 do in these assays?
TRPC6 inhibitor: inactive; TRPC6 act: inactive; TRPC4 potent: inactive; TRPC4 agonist: inactive; TRPC4 block: inactive

How did Cc1ccc2c(Cl)c(C)c(N3CCCC3)nc2n1 do in these assays?
TRPC6 inhibitor: -5.7*; TRPC6 act: inactive; TRPC4 potent: inactive; TRPC4 agonist: inactive; TRPC4 block: inactive; HEK293 TRPC6 ctr: -244%*; HEK293 MPD ctr 2: 70%*; TRPC4 ctr mod: -40%*; TRPC4/MOR inh 2: 52%*; TRPC6 inh conf: 54%*; TRPC6 act confirm: inactive

How did CCc1cccc2c1Sc1ccccc1CC2N1CCNCC1 (configuration not stated) do in these assays?
TRPC6 inhibitor: -5.5*; TRPC6 act: inactive; TRPC4 potent: inactive; TRPC4 agonist: inactive; TRPC4 block: inactive; HEK293 TRPC6 ctr: inactive; HEK293 MPD ctr 2: inactive; TRPC4 ctr mod: inactive; TRPC4/MOR inh 2: 70%*; TRPC6 inh conf: 50%*; TRPC6 act confirm: inactive

What do the screens show for `CCOC(=O)c1cc(C)n(-c2c(C)n(C)n(-c3ccccc3)c2=O)c1C`?
TRPC6 inhibitor: -6*; TRPC6 act: inactive; TRPC4 potent: inactive; TRPC4 agonist: inactive; TRPC4 block: inactive; HEK293 TRPC6 ctr: inactive; HEK293 MPD ctr 2: inactive; TRPC4 ctr mod: inactive; TRPC4/MOR inh 2: inactive; TRPC6 inh conf: inactive; TRPC6 act confirm: inactive

How did COc1ccc(N2C(=O)CC(Sc3nc4c(cc3C#N)CCC4)C2=O)cc1 (configuration not stated) do in these assays?
TRPC6 inhibitor: inactive; TRPC6 act: inactive; TRPC4 potent: inactive; TRPC4 agonist: inactive; TRPC4 block: inactive
